Source: ChEMBL document CHEMBL1153056, “Identification of MK-1925: a selective, orally active and brain-penetrable opioid receptor-like 1 (ORL1) antagonist” (Bioorg Med Chem Lett, 2009)
Each block holds one compound with its values, some of them ahead of it.

How the values were obtained:
Nociceptin receptor [1] = biological target: T1, Nociceptin receptor (Homo sapiens, UniProt P41146); assay: Displacement of [125I]Tyr14-NC/OFQ from ORL1 receptor
Nociceptin receptor [2] = biological target: T1, Nociceptin receptor; assay: Antagonist activity at ORL1 receptor by [35S]GTPgammaS binding assay; assay type: functional
[3] = Distribution coefficient, log D at pH 7.4 by shake-flask method; assay type: physicochemical; conditions: octanol/water
[4] = Metabolic stability in cryopreserved human hepatocytes after 30 mins; assay type: ADME, cell-based, Hepatocyte; conditions: read-out: Stability
[5] = Oral bioavailability in rat at 3 mg/kg; assay type: ADME, organism-based; conditions: in vivo
Method in brief: (§1)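 PK run with a 3 mg/kg oral dose and a 1 mg/kg IV dose; values are the mean of n = 3 animals.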

Mus musculus [6] = assay: Plasma concentration in mouse at 3 mg/kg, po; assay type: ADME, organism-based; parameters: dose 3 mg/kg, route oral; conditions: in vivo
Method in brief: (§2)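 Mice dosed orally at 3, 10 or 30 mg/kg. Plasma and brain were sampled 60 min after dosing. Brain level is given as nmol/g brain, and the brain/plasma ratio was derived.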

Mus musculus [7] = assay: Plasma concentration in mouse at 10 mg/kg, po; assay type: ADME, organism-based; parameters: dose 10 mg/kg, route oral; conditions: in vivo; method in brief: as §2
Mus musculus [8] = assay: Plasma concentration in mouse at 30 mg/kg, po; assay type: ADME, organism-based; parameters: dose 30 mg/kg, route oral; conditions: in vivo; method in brief: as §2
Brain [9] = assay: Drug level in mouse brain assessed per gram of tissue at 3 mg/kg, po after 60 mins; assay type: ADME, organism-based; parameters: dose 3 mg/kg, route oral; conditions: in vivo, 1 h; method in brief: as §2
Brain [10] = assay: Drug level in mouse brain assessed per gram of tissue at 10 mg/kg, po after 60 mins; assay type: ADME, organism-based; parameters: dose 10 mg/kg, route oral; conditions: in vivo, 1 h; method in brief: as §2
Brain [11] = assay: Drug level in mouse brain assessed per gram of tissue at 30 mg/kg, po after 60 mins; assay type: ADME, organism-based; parameters: dose 30 mg/kg, route oral; conditions: in vivo, 1 h; method in brief: as §2
[12] = Ratio of drug level in brain to plasma in mouse at 3 mg/kg, po after 60 mins; assay type: ADME, organism-based; parameters: dose 3 mg/kg, route oral
Method in brief: (§3)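 Mice received single oral doses (3, 10 or 30 mg/kg). Plasma and brain levels were taken 60 min after dosing. Brain levels were expressed as nmol/g brain, and the b/p ratio was brain level over plasma level.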

[13] = Ratio of drug level in brain to plasma in mouse at 10 mg/kg, po after 60 mins; assay type: ADME, organism-based; parameters: dose 10 mg/kg, route oral; method in brief: as §3
[14] = Ratio of drug level in brain to plasma in mouse at 30 mg/kg, po after 60 mins; assay type: ADME, organism-based; parameters: dose 30 mg/kg, route oral; method in brief: as §3
[15] = Inhibition of choline transporter at 10 uM
[16] = Inhibition of choline transporter
Canis familiaris = assay: Toxicity in anesthetized dog assessed as adverse effect up to 10 mg/kg; assay type: organism-based, Canis lupus familiaris; parameters: dose 10 mg/kg; conditions: in vivo
[17] = Cmax in anesthetized dog at 10 mg/kg; assay type: ADME, organism-based, Canis lupus familiaris; parameters: dose 10 mg/kg; conditions: in vivo
[18] = Cmax in dog at 3 mg/kg, po; assay type: ADME, organism-based, Canis lupus familiaris; parameters: dose 3 mg/kg, route oral; conditions: in vivo; method in brief: as §1
[19] = Half life in dog at 3 mg/kg, po; assay type: ADME, organism-based, Canis lupus familiaris; parameters: dose 3 mg/kg, route oral; conditions: in vivo; method in brief: as §1
[20] = Volume of distribution at steady state in dog at 1 mg/kg, iv; assay type: ADME, organism-based, Canis lupus familiaris; parameters: dose 1 mg/kg, route intravenous; conditions: in vivo, read-out: Vdss; method in brief: as §1
[21] = AUC (0 to infinity) in dog at 3 mg/kg, po; assay type: ADME, organism-based, Canis lupus familiaris; parameters: dose 3 mg/kg, route oral, time infinity; conditions: plasma; method in brief: as §1
[22] = Half life in rat at 3 mg/kg, po; assay type: ADME, organism-based; parameters: dose 3 mg/kg, route oral; conditions: in vivo; method in brief: as §1
[23] = Plasma clearance in dog at 1 mg/kg, iv; assay type: ADME, organism-based, Canis lupus familiaris; parameters: dose 1 mg/kg, route intravenous; method in brief: as §1
[24] = AUC (0 to infinity) in rat at 3 mg/kg, po; assay type: ADME, organism-based; parameters: time infinity, dose 3 mg/kg, route oral; conditions: plasma; method in brief: as §1
[25] = Cmax in rat at 3 mg/kg, po; assay type: ADME, organism-based; parameters: dose 3 mg/kg, route oral; conditions: in vivo; method in brief: as §1
[26] = Plasma clearance in rat at 1 mg/kg, iv; assay type: ADME, organism-based; parameters: dose 1 mg/kg, route intravenous; method in brief: as §1
[27] = Volume of distribution at steady state in rat at 1 mg/kg, iv; assay type: ADME, organism-based; parameters: dose 1 mg/kg, route intravenous; conditions: in vivo, read-out: Vdss; method in brief: as §1
Mu-type opioid receptor = Mu-type opioid receptor (Homo sapiens, UniProt P35372); assay: Displacement of [3H]diprenorphin from human cloned mu opioid receptor expressed in CHO cells; assay type: cell-based
Mu-type opioid receptor, sequence (P35372 whole entry): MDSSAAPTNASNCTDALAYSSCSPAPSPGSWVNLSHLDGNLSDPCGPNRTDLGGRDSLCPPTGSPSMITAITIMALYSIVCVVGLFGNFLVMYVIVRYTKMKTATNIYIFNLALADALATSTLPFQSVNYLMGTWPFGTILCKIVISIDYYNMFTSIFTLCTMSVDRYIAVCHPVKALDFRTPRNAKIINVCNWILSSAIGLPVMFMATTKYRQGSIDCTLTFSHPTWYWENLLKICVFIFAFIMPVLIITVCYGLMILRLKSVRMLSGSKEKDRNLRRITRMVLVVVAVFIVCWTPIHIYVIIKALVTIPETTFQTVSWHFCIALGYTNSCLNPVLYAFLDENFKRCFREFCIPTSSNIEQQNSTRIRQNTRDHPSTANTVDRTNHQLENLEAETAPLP

[28] = biological target: Kappa-type opioid receptor (Homo sapiens, UniProt P41145); assay: Displacement of [3H]U69593 from human cloned kappa opioid receptor expressed in CHO cells; assay type: cell-based
Kappa-type opioid receptor, sequence (P41145 whole entry): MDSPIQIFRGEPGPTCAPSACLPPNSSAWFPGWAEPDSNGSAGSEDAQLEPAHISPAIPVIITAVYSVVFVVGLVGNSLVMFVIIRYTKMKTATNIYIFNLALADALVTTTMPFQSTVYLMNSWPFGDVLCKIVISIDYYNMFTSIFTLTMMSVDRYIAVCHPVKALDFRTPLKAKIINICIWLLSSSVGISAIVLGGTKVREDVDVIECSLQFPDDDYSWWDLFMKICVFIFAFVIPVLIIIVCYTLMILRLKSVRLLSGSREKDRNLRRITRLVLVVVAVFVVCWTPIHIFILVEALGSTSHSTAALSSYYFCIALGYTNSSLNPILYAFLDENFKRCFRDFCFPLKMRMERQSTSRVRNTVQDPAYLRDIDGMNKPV

[29] = biological target: Delta-type opioid receptor (Homo sapiens, UniProt P41143); assay: Displacement of [3H]naltrindole from human cloned delta opioid receptor expressed in CHO cells; assay type: cell-based
Delta-type opioid receptor, sequence (P41143 whole entry): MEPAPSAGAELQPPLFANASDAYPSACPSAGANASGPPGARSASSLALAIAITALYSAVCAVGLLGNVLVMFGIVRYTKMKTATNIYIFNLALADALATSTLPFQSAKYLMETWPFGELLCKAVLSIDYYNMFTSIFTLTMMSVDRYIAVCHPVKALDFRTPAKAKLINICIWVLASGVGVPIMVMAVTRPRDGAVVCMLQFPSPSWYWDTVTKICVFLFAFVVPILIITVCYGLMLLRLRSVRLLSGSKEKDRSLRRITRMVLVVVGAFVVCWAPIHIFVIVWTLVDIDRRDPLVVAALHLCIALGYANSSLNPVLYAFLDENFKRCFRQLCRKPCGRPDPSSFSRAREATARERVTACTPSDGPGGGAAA

[30] = biological target: Voltage-gated inwardly rectifying potassium channel KCNH2 (Homo sapiens, UniProt Q12809); assay: Displacement of [35S]MK499 from human ERG expressed in HEK293 cells overexpressing Ikr channel protein; assay type: cell-based
Voltage-gated inwardly rectifying potassium channel KCNH2, sequence (Q12809 whole entry): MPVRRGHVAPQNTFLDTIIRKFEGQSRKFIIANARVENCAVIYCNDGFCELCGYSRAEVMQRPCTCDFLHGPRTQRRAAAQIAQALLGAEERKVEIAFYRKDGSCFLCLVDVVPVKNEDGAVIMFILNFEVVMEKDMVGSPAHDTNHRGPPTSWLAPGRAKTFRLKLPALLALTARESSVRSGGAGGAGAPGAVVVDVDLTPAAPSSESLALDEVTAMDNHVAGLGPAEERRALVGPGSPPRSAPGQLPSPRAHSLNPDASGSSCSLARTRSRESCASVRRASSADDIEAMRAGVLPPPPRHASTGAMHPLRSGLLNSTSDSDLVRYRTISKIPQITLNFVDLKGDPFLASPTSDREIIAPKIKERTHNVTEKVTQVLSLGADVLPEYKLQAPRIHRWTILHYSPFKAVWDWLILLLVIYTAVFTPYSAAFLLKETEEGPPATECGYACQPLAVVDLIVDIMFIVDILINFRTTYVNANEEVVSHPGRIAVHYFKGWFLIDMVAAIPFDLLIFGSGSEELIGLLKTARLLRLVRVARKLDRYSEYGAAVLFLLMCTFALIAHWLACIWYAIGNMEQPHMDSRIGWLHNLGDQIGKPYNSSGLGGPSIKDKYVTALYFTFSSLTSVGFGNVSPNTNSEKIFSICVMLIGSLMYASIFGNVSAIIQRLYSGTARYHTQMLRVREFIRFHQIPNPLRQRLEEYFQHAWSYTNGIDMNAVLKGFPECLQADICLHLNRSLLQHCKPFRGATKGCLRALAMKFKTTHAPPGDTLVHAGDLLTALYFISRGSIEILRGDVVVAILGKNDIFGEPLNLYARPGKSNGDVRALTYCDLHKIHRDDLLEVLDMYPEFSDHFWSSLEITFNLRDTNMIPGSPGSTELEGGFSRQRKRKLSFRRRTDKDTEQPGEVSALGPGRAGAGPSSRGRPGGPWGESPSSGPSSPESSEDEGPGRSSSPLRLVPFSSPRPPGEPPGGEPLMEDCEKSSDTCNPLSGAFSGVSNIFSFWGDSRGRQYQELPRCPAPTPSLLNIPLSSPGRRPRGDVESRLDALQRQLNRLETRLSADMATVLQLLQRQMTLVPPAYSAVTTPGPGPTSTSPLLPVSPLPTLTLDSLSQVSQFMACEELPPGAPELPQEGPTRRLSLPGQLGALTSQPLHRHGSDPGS
Method in brief: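 Membranes from HEK 293 cells stably transfected with the hERG gene and expressing the I_Kr channel protein; [³⁵S]-radiolabeled MK499 displaced.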

[31] = Oral bioavailability in dog at 3 mg/kg; assay type: ADME, organism-based, Canis lupus familiaris; conditions: in vivo; method in brief: as §1
Mus musculus [32] = assay: Reversal of ORL1 agonist-induced locomotor activity in mouse at 3 mg/kg, po after 60 mins; assay type: functional
Method in brief: (§4)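 Mice dosed orally; ORL1 agonist then given to reduce locomotor activity, with activity monitored for 60 min. Result expressed as % reversal of the agonist-induced reduction in locomotor activity.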

Mus musculus [33] = assay: Reversal of ORL1 agonist-induced locomotor activity in mouse at 10 mg/kg, po after 60 mins; assay type: functional; method in brief: as §4
Mus musculus [34] = assay: Reversal of ORL1 agonist-induced locomotor activity in mouse at 30 mg/kg, po after 60 mins; assay type: functional; method in brief: as §4
Mus musculus [35] = assay: Reversal of ORL1 agonist-induced locomotor activity in po dosed mouse after 60 mins; assay type: functional, organism-based
Method in brief: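 Mice received oral doses of 3, 10 or 30 mg/kg against the locomotor-activity reduction produced by an ORL1 agonist, measured over 60 min. Results are expressed as % reversal of the agonist response.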

T1 sequence (P41146 whole entry): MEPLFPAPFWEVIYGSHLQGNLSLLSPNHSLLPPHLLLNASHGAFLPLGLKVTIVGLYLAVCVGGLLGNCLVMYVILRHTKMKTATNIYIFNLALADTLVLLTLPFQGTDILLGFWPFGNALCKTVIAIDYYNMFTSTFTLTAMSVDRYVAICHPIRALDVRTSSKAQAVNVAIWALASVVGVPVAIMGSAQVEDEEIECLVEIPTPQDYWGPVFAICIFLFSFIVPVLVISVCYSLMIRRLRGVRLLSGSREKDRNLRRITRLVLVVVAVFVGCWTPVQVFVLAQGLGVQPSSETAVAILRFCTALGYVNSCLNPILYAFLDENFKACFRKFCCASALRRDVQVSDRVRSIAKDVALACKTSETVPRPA

IC50 (Nociceptin receptor [1]): 15 nM
IC50 (Nociceptin receptor [2]): 13 nM
SMILES: Cc1c(CN[C@H]2CC[C@@H](F)C2)nn(C)c1-c1cc(F)c(F)c(F)c1

IC50 (Nociceptin receptor [1]): 3.1 nM
IC50 (Nociceptin receptor [2]): 2.5 nM
remaining at 0.5 h [4]: 56%
logD [3]: 1.9
SMILES: Cc1c(CN[C@H]2CC[C@@H](F)C2)nn(C)c1-c1cc(F)cc(F)c1

IC50 (Nociceptin receptor [1]): 4.3 nM
IC50 (Nociceptin receptor [2]): 2.2 nM
remaining at 0.5 h [4]: 25%
SMILES: Cc1ncc(-c2c(C)c(CN[C@H]3CC[C@@H](F)C3)nn2C)cc1F

IC50 (Nociceptin receptor [1]): 9.9 nM
IC50 (Nociceptin receptor [2]): 7.8 nM
remaining at 0.5 h [4]: 21%
SMILES: Cc1ncc(-c2[nH]nc(CN[C@H]3CC[C@@H](F)C3)c2C)cc1F

IC50 (Nociceptin receptor [1]): 6.4 nM
IC50 (Nociceptin receptor [2]): 6.5 nM
SMILES: Cc1c(CN[C@H]2CC[C@@H](F)C2)nn(C)c1-c1ccc(F)c(F)c1

bioavailability [5]: 3.2%
remaining at 0.5 h [4]: 39%
SMILES: Cc1ncc(-c2c(C)c(CN[C@H]3CC[C@@H](F)C3)nn2-c2ncccc2Cl)cc1F

IC50 (Nociceptin receptor [1]): 2 nM
IC50 (Nociceptin receptor [2]): 0.61 nM
SMILES: CCn1nc(CN[C@H]2CC[C@@H](F)C2)c(C)c1-c1cnc(C)c(F)c1

Further lines, the compound ahead of its results:

SMILES: Cc1c(CN[C@H]2CC[C@@H](F)C2)nn(C)c1-c1cc(F)cc(Cl)c1
IC50 (Nociceptin receptor [1]): 17 nM

SMILES: CC(=O)Cn1nc(CN[C@H]2CC[C@@H](F)C2)c(C)c1-c1cc(F)cc(F)c1
IC50 (Nociceptin receptor [1]): 12 nM
logD [3]: 1.4

SMILES: Cc1c(CN[C@H]2CC[C@@H](F)C2)nn(C)c1-c1cc(F)cc(C(F)(F)F)c1
IC50 (Nociceptin receptor [1]): 210 nM

SMILES: Cc1c(CN[C@H]2CC[C@@H](F)C2)nn(CCO)c1-c1cc(F)cc(F)c1
IC50 (Nociceptin receptor [1]): 15 nM
logD [3]: 1.3

SMILES: COCc1c(CN[C@H]2CC[C@@H](F)C2)nn(C)c1-c1cc(F)cc(F)c1
IC50 (Nociceptin receptor [1]): 1.4 nM
IC50 (Nociceptin receptor [2]): 1 nM
remaining at 0.5 h [4]: 39%

SMILES: Cc1c(CN[C@H]2CC[C@@H](F)C2)nn(CCS(C)(=O)=O)c1-c1cc(F)cc(F)c1
IC50 (Nociceptin receptor [1]): 33 nM
logD [3]: < 1

SMILES: Cc1c(CN[C@H]2CC[C@@H](F)C2)nn(CCC#N)c1-c1cc(F)cc(F)c1
concentration (Mus musculus [6]): 16 nM
concentration (Mus musculus [7]): 315 nM
concentration (Mus musculus [8]): 1630 nM
Drug uptake (Brain [9]): 0.035 nmol/g
Drug uptake (Brain [10]): 0.516 nmol/g
Drug uptake (Brain [11]): 3.02 nmol/g
Kp at 1 h [12]: 3.42
Kp at 1 h [13]: 1.62
Kp at 1 h [14]: 1.84
inhibition [15]: 50%
IC50 [16]: 3700 nM
Activity (Canis familiaris): Non-toxic
Cmax [17]: 9700 nM
Cmax [18]: 2600 nM
half-life [19]: 2.8 h
Vd [20]: 3.5 L/kg
AUC(0-inf) [21]: 1.3 µM·h
half-life [22]: 0.7 h
bioavailability [5]: 21%
clearance [23]: 37 mL/min/kg
AUC(0-inf) [24]: 0.3 µM·h
Cmax [25]: 400 nM
clearance [26]: 83 mL/min/kg
Vd [27]: 5.2 L/kg
remaining at 0.5 h [4]: 77%
logD [3]: 1.5
IC50 (Mu-type opioid receptor): > 10000 nM
IC50 [28]: 9800 nM
IC50 [29]: > 10000 nM
IC50 [30]: 9500 nM
bioavailability [31]: 62%
Activity (Mus musculus [32]): 17%
Activity (Mus musculus [33]): 81%
Activity (Mus musculus [34]): 112%
Activity (Mus musculus [35]): Dose-dependent effect

SMILES: Cn1nc(CN[C@H]2CC[C@@H](F)C2)c(Cl)c1-c1cc(F)cc(F)c1
IC50 (Nociceptin receptor [1]): 9.3 nM
IC50 (Nociceptin receptor [2]): 2.5 nM
remaining at 0.5 h [4]: 40%
